Tests used:
[1] = test system: HT-29; assay: Cytotoxicity against human HT-29 cells after 72 hrs by MTT assay; details: HT-29, 72 h
[2] = test system: A549; assay: Cytotoxicity against human A549 cells after 72 hrs by MTT assay; assay type: functional, cell-based; details: A549, 72 h
Summary of the method: (§1)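 Cells grown in MEM with 10% FBS; about 4 × 10³ cells per well, preincubated 24 h at 37 °C in 5% CO₂, then exposed to compound for 72 h. Each line tested three times; IC50 is mean of three determinations.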

[3] = test system: MKN-45; assay: Cytotoxicity against human MKN45 cells after 72 hrs by MTT assay; details: MKN-45, 72 h
[4] = Cytotoxicity against human U87MG cells after 72 hrs by MTT assay; assay type: functional, cell-based, U-87MG ATCC; details: U-87 MG; summary of the method: as §1
[5] = Cytotoxicity against human H460 cells after 72 hrs by MTT assay; details: NCI-H460, 72 h

| SMILES | IC50 [1] | IC50 [2] | IC50 [3] | IC50 [4] | IC50 [5] |
| --- | --- | --- | --- | --- | --- |
| COc1cc2c(Oc3ccc(NC(=O)c4nccc(-c5ccc(F)cc5F)n4)cc3F)ccnc2cc1OCCCN1CCCCC1 | 400 nM | 470 nM | 1120 nM | 780 nM | 550 nM |
| COc1cc2c(Oc3ccc(NC(=O)c4nccc(-c5ccc(C)cc5)n4)cc3F)ccnc2cc1OCCCN1CCN(C)CC1 | 210 nM |  | 340 nM |  | 160 nM |
| COc1cc2c(Oc3ccc(NC(=O)c4nccc(-c5ccc(F)cc5)n4)cc3F)ccnc2cc1OCCCN1CCN(C)CC1 | 42 nM | 680 nM | 90 nM | 910 nM | 63 nM |
| COc1cc2c(Oc3ccc(NC(=O)c4nccc(-c5ccc(F)cc5F)n4)cc3F)ccnc2cc1OCCCN1CCN(C)CC1 | 480 nM | 660 nM | 440 nM | 780 nM | 450 nM |
| COc1cc2c(Oc3ccc(NC(=O)c4nccc(-c5ccccc5)n4)cc3F)ccnc2cc1OCCCN1CCCC1 | 390 nM |  | 1360 nM |  | 1120 nM |
| COc1cc2c(Oc3ccc(NC(=O)c4nccc(-c5ccc(C)cc5)n4)cc3F)ccnc2cc1OCCCN1CCCC1 | 670 nM |  | 240 nM |  | 440 nM |
| COc1cc2c(Oc3ccc(NC(=O)c4nccc(-c5ccc(F)cc5)n4)cc3F)ccnc2cc1OCCCN1CCCC1 | 160 nM | 990 nM | 490 nM | 1130 nM | 300 nM |
| COc1cc2c(Oc3ccc(NC(=O)c4cc(-c5ccc(C(F)(F)F)cc5)ccn4)cc3F)ccnc2cc1OCCCN1CCCC1 | 720 nM |  | 260 nM |  | 250 nM |
| COc1ccc(-c2ccnc(C(=O)Nc3ccc(Oc4ccnc5cc(OCCCN6CCCC6)c(OC)cc45)c(F)c3)c2)cc1 | 350 nM |  | 150 nM |  | 200 nM |
| COc1ccc(-c2ccnc(C(=O)Nc3ccc(Oc4ccnc5cc(OCCCN6CCCC6)c(OC)cc45)c(F)c3)c2)c(OC)c1 | 630 nM |  | 740 nM |  | 520 nM |
| COc1cc2c(Oc3ccc(NC(=O)c4cc(-c5ccccc5)ccn4)cc3F)ccnc2cc1OCCCN1CCCCC1 | 270 nM | 1800 nM | 270 nM | 790 nM | 120 nM |
| COc1cc2c(Oc3ccc(NC(=O)c4cc(-c5ccc(C)cc5)ccn4)cc3F)ccnc2cc1OCCCN1CCCCC1 | 340 nM |  | 1670 nM |  | 160 nM |
| COc1cc2c(Oc3ccc(NC(=O)c4cc(-c5ccc(F)cc5)ccn4)cc3F)ccnc2cc1OCCCN1CCCCC1 | 1370 nM | 10100 nM | 1240 nM | 12500 nM | 250 nM |
| COc1cc2c(Oc3ccc(NC(=O)c4cc(-c5ccccc5F)ccn4)cc3F)ccnc2cc1OCCCN1CCCCC1 | 320 nM |  | 180 nM |  | 130 nM |
| COc1cc2c(Oc3ccc(NC(=O)c4cc(-c5ccc(C(F)(F)F)cc5)ccn4)cc3F)ccnc2cc1OCCCN1CCCCC1 | 230 nM | 1640 nM | 870 nM | 1630 nM | 360 nM |
| COc1ccc(-c2ccnc(C(=O)Nc3ccc(Oc4ccnc5cc(OCCCN6CCCCC6)c(OC)cc45)c(F)c3)c2)cc1 | 690 nM |  | 570 nM |  | 200 nM |
| COc1cc2c(Oc3ccc(NC(=O)c4nccc(-c5ccccc5)n4)cc3F)ccnc2cc1OCCCN1CCOCC1 | 150 nM | 510 nM | 260 nM | 1350 nM | 240 nM |
| COc1cc2c(Oc3ccc(NC(=O)c4nccc(-c5ccc(C)cc5)n4)cc3F)ccnc2cc1OCCCN1CCOCC1 | 240 nM | 2240 nM | 310 nM | 2400 nM | 300 nM |
| COc1cc2c(Oc3ccc(NC(=O)c4nccc(-c5ccc(F)cc5)n4)cc3F)ccnc2cc1OCCCN1CCOCC1 | 110 nM |  | 360 nM |  | 220 nM |
| COc1cc2c(Oc3ccc(NC(=O)c4nccc(-c5ccc(F)cc5F)n4)cc3F)ccnc2cc1OCCCN1CCOCC1 | 2190 nM |  | 960 nM |  | 1030 nM |
| COc1cc2c(Oc3ccc(NC(=O)c4nccc(-c5ccccc5)n4)cc3F)ccnc2cc1OCCCN1CCCCC1 | 260 nM |  | 1030 nM |  | 330 nM |
| COc1cc2c(Oc3ccc(NC(=O)c4nccc(-c5ccc(C)cc5)n4)cc3F)ccnc2cc1OCCCN1CCCCC1 | 620 nM | 900 nM | 580 nM | 1140 nM | 230 nM |

| SMILES | IC50 [1] | IC50 [2] | IC50 [3] | IC50 [4] | IC50 [5] |
| --- | --- | --- | --- | --- | --- |
| COc1cc2c(Oc3ccc(NC(=O)c4nccc(-c5ccc(F)cc5)n4)cc3F)ccnc2cc1OCCCN1CCCCC1 | 120 nM |  | 930 nM |  | 240 nM |
| COc1cc2c(Oc3ccc(NC(=O)c4cc(-c5ccc(C(F)(F)F)cc5)ccn4)cc3F)ccnc2cc1OCCCN1CCN(C)CC1 | 200 nM |  | 330 nM |  | 160 nM |
| COc1ccc(-c2ccnc(C(=O)Nc3ccc(Oc4ccnc5cc(OCCCN6CCN(C)CC6)c(OC)cc45)c(F)c3)c2)cc1 | 390 nM |  | 250 nM |  | 370 nM |
| COc1ccc(-c2ccnc(C(=O)Nc3ccc(Oc4ccnc5cc(OCCCN6CCN(C)CC6)c(OC)cc45)c(F)c3)c2)c(OC)c1 | 420 nM |  | 330 nM |  | 430 nM |
| COc1cc2c(Oc3ccc(NC(=O)c4cc(-c5ccccc5)ccn4)cc3F)ccnc2cc1OCCCN1CCOCC1 | 330 nM | 3450 nM | 280 nM | 1280 nM | 350 nM |
| COc1cc2c(Oc3ccc(NC(=O)c4cc(-c5ccc(C)cc5)ccn4)cc3F)ccnc2cc1OCCCN1CCOCC1 | 290 nM | 3450 nM | 440 nM | 6790 nM | 570 nM |
| COc1cc2c(Oc3ccc(NC(=O)c4cc(-c5ccccc5C)ccn4)cc3F)ccnc2cc1OCCCN1CCOCC1 | 1050 nM |  | 1140 nM |  | 2130 nM |
| COc1cc2c(Oc3ccc(NC(=O)c4cc(-c5ccc(F)cc5)ccn4)cc3F)ccnc2cc1OCCCN1CCOCC1 | 1000 nM |  | 870 nM |  | 1870 nM |
| COc1cc2c(Oc3ccc(NC(=O)c4cc(-c5ccccc5F)ccn4)cc3F)ccnc2cc1OCCCN1CCOCC1 | 400 nM | 3990 nM | 1310 nM | 3030 nM | 680 nM |
| COc1cc2c(Oc3ccc(NC(=O)c4cc(-c5ccc(C(F)(F)F)cc5)ccn4)cc3F)ccnc2cc1OCCCN1CCOCC1 | 5070 nM |  | 78800 nM |  | 52700 nM |
| COc1ccc(-c2ccnc(C(=O)Nc3ccc(Oc4ccnc5cc(OCCCN6CCOCC6)c(OC)cc45)c(F)c3)c2)cc1 | 1340 nM |  | 1150 nM |  | 3120 nM |
| COc1ccc(-c2ccnc(C(=O)Nc3ccc(Oc4ccnc5cc(OCCCN6CCOCC6)c(OC)cc45)c(F)c3)c2)c(OC)c1 | 1530 nM |  | 6680 nM |  | 12700 nM |
| COc1cc2c(Oc3ccc(NC(=O)c4cc(-c5ccccc5)ccn4)cc3F)ccnc2cc1OCCCN1CCCC1 | 120 nM | 1580 nM | 210 nM | 1010 nM | 130 nM |
| COc1cc2c(Oc3ccc(NC(=O)c4cc(-c5ccc(C)cc5)ccn4)cc3F)ccnc2cc1OCCCN1CCCC1 | 350 nM | 1060 nM | 440 nM | 560 nM | 160 nM |
| COc1cc2c(Oc3ccc(NC(=O)c4cc(-c5ccccc5C)ccn4)cc3F)ccnc2cc1OCCCN1CCCC1 | 1150 nM |  | 440 nM |  | 420 nM |
| COc1cc2c(Oc3ccc(NC(=O)c4cc(-c5ccc(F)cc5)ccn4)cc3F)ccnc2cc1OCCCN1CCCC1 | 430 nM | 1800 nM | 350 nM | 1780 nM | 370 nM |
| COc1cc2c(Oc3ccc(NC(=O)c4cc(-c5ccccc5F)ccn4)cc3F)ccnc2cc1OCCCN1CCCC1 | 230 nM | 430 nM | 230 nM | 610 nM | 140 nM |
| COc1cc2c(Oc3ccc(NC(=O)c4cc(-c5ccccc5)ccn4)cc3F)ccnc2cc1OCCCN1CCN(C)CC1 | 82 nM | 340 nM | 150 nM | 1010 nM | 91 nM |
| COc1cc2c(Oc3ccc(NC(=O)c4cc(-c5ccccc5C)ccn4)cc3F)ccnc2cc1OCCCN1CCN(C)CC1 | 180 nM | 1330 nM | 240 nM | 2030 nM | 150 nM |
| COc1cc2c(Oc3ccc(NC(=O)c4cc(-c5ccc(F)cc5)ccn4)cc3F)ccnc2cc1OCCCN1CCN(C)CC1 | 1460 nM |  | 510 nM |  | 430 nM |
| COc1cc2c(Oc3ccc(NC(=O)c4cc(-c5ccccc5F)ccn4)cc3F)ccnc2cc1OCCCN1CCN(C)CC1 | 220 nM |  | 150 nM |  | 140 nM |

— ChEMBL document CHEMBL2434847, “Design, synthesis, and structure-activity relationships of novel 6,7-disubstituted-4-phenoxyquinoline derivatives as potential antitumor agents” (Eur J Med Chem, 2013)
